Reference: ChEMBL document CHEMBL4613249, “Serendipitous Discovery of Leucine and Methionine Depletion Agents during the Search for Polyamine Transport Inhibitors” (J Med Chem, 2020)
Active and inactive are the calls of the source. The calls are words filed in the database; no cut-off is given here.

Columns and labels:
L3.6pl [1] = experiment: Effect on polyamine level in human L3.6PL cells assessed as leucine level per mg protein in supernatant at 5 uM measured after 72 hrs in presence of amine oxidase suppressor aminoguanidine by LCMS analysis (reference value: 18009 +/- 9061 pmol/mg); format: functional
L3.6pl [2] = experiment: Effect on polyamine level in human L3.6PL cells assessed as acetyl spermine level per mg protein in supernatant at 2 uM measured after 72 hrs in presence of amine oxidase suppressor aminoguanidine by LCMS analysis (reference value: 77 +/- 43 pmol/mg); format: functional
[3] = molecular target: Large neutral amino acids transporter small subunit 1 (Homo sapiens) (UniProt Q01650); experiment: Inhibition of LAT1-mediated amino acid transport in human L3.6PL cells assessed as reduction in intracellular leucine level by measuring leucine level per mg protein in cell lysate at 5 uM measured after 72 hrs by LCMS analysis (reference value: 232 +/- 10 pmol/mg); format: cell-based
Outline: (§1)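 L3.6pl cells (50,000 cells/mL, 10 mL, 1 mM aminoguanidine) were seeded in poly-lysine-treated 9 cm dishes and incubated overnight at 37°C. They were then dosed with compound at 2, 5 or 7 μM from PBS stocks (2, 5, 7 mM) and incubated 72 h. Runs were done in triplicate, with amino acid levels per mg protein.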

L3.6pl [4] = experiment: Effect on polyamine level in human L3.6PL cells assessed as acetyl spermine level per mg protein in supernatant at 5 uM measured after 72 hrs in presence of amine oxidase suppressor aminoguanidine by LCMS analysis (reference value: 77 +/- 43 pmol/mg); format: functional
L3.6pl [5] = experiment: Effect on polyamine level in human L3.6PL cells assessed as ornithine level per mg protein in supernatant at 5 uM measured after 72 hrs in presence of amine oxidase suppressor aminoguanidine by LCMS analysis (reference value: 10588 +/- 3212 pmol/mg); format: functional
[6] = molecular target: Large neutral amino acids transporter small subunit 1 (Homo sapiens) (UniProt Q01650); experiment: Induction of LAT1-mediated polyamine efflux in aminoguanidine pretreated human L3.6PL cells assessed as reduction in cell viability up to 15 uM by MTS assay; format: cell-based; details: TDE = time-dependent effect
L3.6pl [7] = experiment: Effect on polyamine level in human L3.6PL cells assessed as decrease in intracellular spermine level at 2 to 7 uM measured after 72 hrs in presence of amine oxidase suppressor aminoguanidine by LCMS analysis; format: functional, cell-based; details: in the assay text read “by N-dansylation and HPLC analysis” for “by LCMS analysis”
Outline: (§2)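 L3.6pl cells, 50,000 cells/mL in 10 mL per Petri dish with 1 mM aminoguanidine, plated overnight. Dosed with compound at 2, 5 or 7 μM from PBS stocks, then 72 h at 37°C. Intracellular polyamines measured by N-dansylation and HPLC, in duplicate, as nmol/mg protein against a parallel untreated control.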

L3.6pl [8] = experiment: Effect on polyamine level in human L3.6PL cells assessed as acetyl spermidine level per mg protein in supernatant at 2 uM measured after 72 hrs in presence of amine oxidase suppressor aminoguanidine by LCMS analysis (reference value: 1936 +/- 1365 pmol/mg); format: functional
L3.6pl [9] = experiment: Effect on polyamine level in human L3.6PL cells assessed as agmatine level per mg protein in supernatant at 2 uM measured after 72 hrs in presence of amine oxidase suppressor aminoguanidine by LCMS analysis (reference value: 101 pmol/mg); format: functional
[10] = molecular target: Large neutral amino acids transporter small subunit 1 (Homo sapiens) (UniProt Q01650); experiment: Inhibition of LAT1-mediated amino acid transport in human L3.6PL cells assessed as reduction in intracellular methionine level by measuring methionine level per mg protein in cell lysate at 2 uM measured after 72 hrs by LCMS analysis (reference value: 167 +/- 67 pmol/mg); format: cell-based; outline: as §1
CHO-MG = experiment: Induction of polyamine efflux in aminoguanidine pretreated CHO-MG cells assessed as reduction in cell viability measured after 72 hrs in presence of putrescine by MTS assay; format: ADME, cell-based, Cricetulus griseus; details: chinese hamster
L3.6pl [11] = experiment: Effect on polyamine level in human L3.6PL cells assessed as putrescine level per mg protein in supernatant at 2 uM measured after 72 hrs in presence of amine oxidase suppressor aminoguanidine by LCMS analysis (reference value: 977 +/- 522 pmol/mg); format: functional
L3.6pl [12] = experiment: Effect on polyamine level in human L3.6PL cells assessed as arginine level per mg protein in supernatant at 5 uM measured after 72 hrs in presence of amine oxidase suppressor aminoguanidine by LCMS analysis (reference value: 22121 +/- 10585 pmol/mg); format: functional
L3.6pl [13] = experiment: Effect on polyamine level in human L3.6PL cells assessed as decrease in intracellular spermidine level at 1 uM measured after 72 hrs in presence of amine oxidase suppressor aminoguanidine and Ant-44 by LCMS analysis; format: functional, cell-based
Outline: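 L3.6pl cells dosed with Ant-44 fixed at 2 μM plus increasing compound for 72 h at 37°C. Intracellular polyamines and Ant-44 given as nmol/mg protein, in duplicate, with a parallel untreated control.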

L3.6pl [14] = experiment: Effect on polyamine level in human L3.6PL cells assessed as spermidine level per mg protein in supernatant at 2 uM measured after 72 hrs in presence of amine oxidase suppressor aminoguanidine by LCMS analysis (reference value: 339 pmol/mg); format: functional
[15] = molecular target: Large neutral amino acids transporter small subunit 1 (Homo sapiens) (UniProt Q01650); experiment: Inhibition of LAT1-mediated [3H]-leucine uptake in human L3.6PL cells at 2 to 7 uM preincubated for 24 hrs at 37 degree C followed by HBBS addition and compound washout and measured after 15 mins by scintillation counter method; format: cell-based
Outline: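 L3.6pl cells were preincubated with compound for 24 h at 37°C, then washed and placed in HBSS. ³H-leucine uptake was measured over 15 min at 37°C. Unbound label was removed with three cold buffer washes, and counts were normalized to μg protein.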

L3.6pl [16] = experiment: Effect on polyamine level in human L3.6PL cells assessed as spermine level per mg protein in supernatant at 5 uM measured after 72 hrs in presence of amine oxidase suppressor aminoguanidine by LCMS analysis (reference value: 6152 +/- 5596 pmol/mg); format: functional
L3.6pl [17] = experiment: Effect on polyamine level in human L3.6PL cells assessed as decrease in intracellular spermidine level at 2 to 7 uM measured after 72 hrs in presence of amine oxidase suppressor aminoguanidine by LCMS analysis; format: functional, cell-based; details: in the assay text read “by N-dansylation and HPLC analysis” for “by LCMS analysis”; outline: as §2
L3.6pl [18] = experiment: Effect on polyamine level in human L3.6PL cells assessed as ornithine level per mg protein in supernatant at 2 uM measured after 72 hrs in presence of amine oxidase suppressor aminoguanidine by LCMS analysis (reference value: 10588 +/- 3212 pmol/mg); format: functional
[19] = Toxicity in mouse at 1 mg/kg, ip measured over 24 hrs; format: organism-based; details: in vivo
CHO-K1 = experiment: Potentiation of 0.5 uM N-(anthracenylmethyl) homospermidine-induced toxicity in CHOK1 cells assessed as increase in Ant-44-induced reduction in cell growth at 5 uM measured after 48 hrs in presence of amine oxidase suppressor aminoguanidine by microscopy analysis; format: functional, cell-based; details: Cricetulus griseus
Outline: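 CHO K1 cells treated 48 h at 37°C with Ant-44 (0.5 μM) plus 5 μM compound, after 1 mM aminoguanidine pretreatment, were examined by microscope for cell number and shape versus untreated control cells.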

L3.6pl [20] = experiment: Effect on polyamine level in human L3.6PL cells assessed as spermidine level per mg protein in supernatant at 5 uM measured after 72 hrs in presence of amine oxidase suppressor aminoguanidine by LCMS analysis (reference value: 339 pmol/mg); format: functional

Chain of Large neutral amino acids transporter small subunit 1 (Homo sapiens) (Q01650 whole entry): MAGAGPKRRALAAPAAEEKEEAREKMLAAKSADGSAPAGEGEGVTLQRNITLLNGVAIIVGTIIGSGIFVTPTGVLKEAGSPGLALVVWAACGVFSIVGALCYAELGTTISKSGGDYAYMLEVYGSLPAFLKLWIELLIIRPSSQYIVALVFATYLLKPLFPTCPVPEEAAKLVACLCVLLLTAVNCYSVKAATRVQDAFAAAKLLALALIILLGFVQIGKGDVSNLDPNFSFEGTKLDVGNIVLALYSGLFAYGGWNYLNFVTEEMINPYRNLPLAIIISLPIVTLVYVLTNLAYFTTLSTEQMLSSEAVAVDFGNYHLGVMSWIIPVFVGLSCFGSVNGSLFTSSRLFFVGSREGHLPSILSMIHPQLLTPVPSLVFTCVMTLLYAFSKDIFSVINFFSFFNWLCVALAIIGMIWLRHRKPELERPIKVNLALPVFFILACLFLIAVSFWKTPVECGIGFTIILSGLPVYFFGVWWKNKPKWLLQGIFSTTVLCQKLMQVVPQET

SMILES: CC(C)CCN1CCN([C@@H](CNCc2ccccc2)CC2CCCCC2)C[C@@H]1CC(C)C
- Activity (L3.6pl [1]): 202092 pmol/mg
- Activity (L3.6pl [2]): 49 pmol/mg
- Activity [3]: 94 pmol/mg
- Activity (L3.6pl [4]): 36 pmol/mg
- Activity (L3.6pl [5]): 15951 pmol/mg
- Activity [6]: Tde
- Activity (L3.6pl [7]): Active
- Activity (L3.6pl [8]): 1649 pmol/mg
- Activity (L3.6pl [9]): 297 pmol/mg
- Activity [10]: 226 pmol/mg
- Activity (CHO-MG): Active
- Activity (L3.6pl [11]): 938 pmol/mg
- Activity (L3.6pl [12]): 43243 pmol/mg
- Activity (L3.6pl [13]): Active
- Activity (L3.6pl [14]): 131 pmol/mg
- inhibition [15]: inactive
- Activity (L3.6pl [16]): 2690 pmol/mg
- Activity (L3.6pl [17]): Active
- Activity (L3.6pl [18]): 9249 pmol/mg
- Activity [19]: Non-Toxic
- Activity (CHO-K1): Active
- Activity (L3.6pl [20]): 167 pmol/mg
